Assays:
Influenza A virus [1] = test: Antiviral activity against sInfluenza A virus (A/California/04/2009(H1N1)) infected in MDCK cells from ATCC assessed as log reduction in viral titer at 4.7 uM after 24 hrs by immunofluorescent assay; assay type: functional
How it was run: (§1)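 MDCK cells (ATCC or Mill Hill) infected with 2009 pandemic H1N1 at MOI ~0.01, 1 h adsorption at 4°C, washed. DMEM with 2 μg/ml TPCK-trypsin plus drug for 24 h at 37°C. Supernatants titrated on MDCK cells by focus formation: methanol/acetic acid fixation, anti-nucleoprotein MAbs, FITC secondary, foci counted. Titre as log10 FFU per 100 μl; detection limit <10 FFU; quadruplicate wells.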

Influenza A virus [2] = test: Antiviral activity against Influenza A virus (A/Mexico/4604/2009(H1N1)) infected in MDCK cells from ATCC assessed as inhibition of viral replication after 3 days by microscopic analysis using crystal violet stain; assay type: functional
How it was run: (§2)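 Confluent MDCK-ATCC monolayers infected with virus diluted to give 15–45 plaques/well. Adsorption 1 h at 37°C without drug, then washed. Overlaid with 0.8% agarose in MEM containing drug plus TPCK-trypsin: 3 μg/ml for seasonal viruses, 2 μg/ml for 2009 A(H1N1). Incubated 3 days at 37°C, 5% CO2. Ethanol-fixed, crystal violet-stained, plaques counted. EC50 by curve fit; duplicates on three occasions, mean ± SD.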

Influenza A virus [3] = test: Antiviral activity against sInfluenza A virus (A/Washington/29/2009(H1N1)) infected in MDCK cells from ATCC assessed as log reduction in viral titer at 42.7 uM after 24 hrs by immunofluorescent assay; assay type: functional, Influenza A virus (A/Washington/29/2009(H1N1)); how it was run: as §1
Influenza A virus [4] = test: Antiviral activity against adamantane-, oseltamivir-, zanamivir-susceptible Influenza A virus (A/Georgia/17/2006(H1N1)) infected in MDCK cells assessed as inhibition of viral replication after 3 days by microscopic analysis using crystal violet stain; assay type: functional, organism-based; conditions: 72 h; how it was run: as §2
Influenza A virus [5] = test: microbe, parasite or virus in culture; conditions: (A/Swine/South Dakota/03/2008(H1N1)), MDCK, 72 h
Influenza A virus [6] = test: microbe, parasite or virus in culture; conditions: MDCK, 72 h
Influenza A virus [7] = test: microbe, parasite or virus in culture; conditions: MDCK, 72 h; remark: listed apart in the source
Influenza A virus [8] = test: Antiviral activity against Influenza A virus (A/California/04/2009(H1N1)) infected in MDCK cells from Mill Hill assessed as log reduction in viral titer at 1.6 uM after 24 hrs by immunofluorescent assay; assay type: functional
How it was run: (§3)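 Yield reduction in MDCK-ATCC or MDCK-Mill Hill cells infected at MOI ∼0.01. Adsorption 1 h at 4°C, washed, then DMEM with 2 μg/ml TPCK-trypsin and drug. At 24 h, supernatants were titrated by immunofluorescent focus assay on MDCK cells with anti-NP monoclonals and FITC secondary. Titres as log10 FFU per 100 μl; detection limit <10 FFU. Quadruplicate, mean ± SD.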

Influenza A virus [9] = test: Antiviral activity against Influenza A virus (A/Mexico/4604/2009(H1N1))infected in MDCK cells from Mill Hill assessed as log reduction in viral titer at 4.7 uM after 24 hrs by immunofluorescent assay; assay type: functional; how it was run: as §3
Influenza A virus [10] = test: Antiviral activity against sInfluenza A virus (A/Washington/29/2009(H1N1)) infected in MDCK cells from Mill Hill assessed as log reduction in viral titer at 4.7 uM after 24 hrs by immunofluorescent assay; assay type: functional, Influenza A virus (A/Washington/29/2009(H1N1)); how it was run: as §1
Influenza A virus [11] = test: Antiviral activity against Influenza A virus (A/Mexico/4604/2009(H1N1)) infected in MDCK cells from Mill Hill assessed as log reduction in viral titer at 128 uM after 24 hrs by immunofluorescent assay; assay type: functional; how it was run: as §3
Influenza A virus [12] = test: Antiviral activity against Influenza A virus (A/Mexico/4604/2009(H1N1)) infected in MDCK cells from Mill Hill assessed as log reduction in viral titer at 14.2 uM after 24 hrs by immunofluorescent assay; assay type: functional; how it was run: as §3
Influenza A virus [13] = test: Antiviral activity against Influenza A virus (A/Mexico/4604/2009(H1N1)) infected in MDCK cells from ATCC assessed as log reduction in viral titer at 14.2 uM after 24 hrs by immunofluorescent assay; assay type: functional; how it was run: as §3
Influenza A virus [14] = test: Antiviral activity against Influenza A virus (A/California/04/2009(H1N1)) infected in MDCK cells from ATCC assessed as inhibition of viral replication after 3 days by microscopic analysis using crystal violet stain; assay type: functional; how it was run: as §2
Influenza A virus [15] = test: Antiviral activity against Influenza A virus (A/Mexico/4604/2009(H1N1)) infected in MDCK cells from ATCC assessed as log reduction in viral titer at 128 uM after 24 hrs by immunofluorescent assay; assay type: functional; how it was run: as §3
Influenza A virus [16] = test: microbe, parasite or virus in culture; conditions: (A/Ecuador/5179/2008(H1N1)), MDCK, 72 h
Influenza A virus [17] = test: Antiviral activity against sInfluenza A virus (A/Washington/29/2009(H1N1)) infected in MDCK cells from ATCC assessed as log reduction in viral titer at 14.2 uM after 24 hrs by immunofluorescent assay; assay type: functional, Influenza A virus (A/Washington/29/2009(H1N1)); how it was run: as §1
Influenza A virus [18] = test: Antiviral activity against Influenza A virus (A/Mexico/4604/2009(H1N1)) infected in MDCK cells from ATCC assessed as log reduction in viral titer at 4.7 uM after 24 hrs by immunofluorescent assay; assay type: functional; how it was run: as §3
Influenza A virus [19] = test: Antiviral activity against Influenza A virus (A/Illinois/10/2009(H1N1)) infected in MDCK cells from ATCC assessed as log reduction in viral titer at 128 uM after 24 hrs by immunofluorescent assay; assay type: functional; how it was run: as §3
Influenza A virus [20] = test: Antiviral activity against sInfluenza A virus (A/California/04/2009(H1N1)) infected in MDCK cells from ATCC assessed as log reduction in viral titer at 128 uM after 24 hrs by immunofluorescent assay; assay type: functional; how it was run: as §1
Influenza A virus [21] = test: Antiviral activity against Influenza A virus (A/Washington/29/2009(H1N1)) infected in MDCK cells from Mill Hill assessed as log reduction in viral titer at 128 uM after 24 hrs by immunofluorescent assay; assay type: functional; how it was run: as §3
Influenza A virus [22] = test: microbe, parasite or virus in culture; conditions: (A/Brazil/1067/2008(H1N1)), MDCK, 72 h
Influenza A virus [23] = test: Antiviral activity against Influenza A virus (A/Mexico/4604/2009(H1N1)) infected in MDCK cells from Mill Hill assessed as log reduction in viral titer at 42.7 uM after 24 hrs by immunofluorescent assay; assay type: functional; how it was run: as §3
Influenza A virus [24] = test: Antiviral activity against Influenza A virus (A/California/04/2009(H1N1)) infected in MDCK cells from Mill Hill assessed as inhibition of viral replication after 3 days by microscopic analysis using crystal violet stain; assay type: functional

**Q.** With `NC(=O)c1nc(F)cnc1O` [FAVIPIRAVIR] as the molecule, how does the log10FFU (Influenza A virus [1]) read?
**A.** 1.8

**Q.** What about the log10FFU (Influenza A virus [2]) of the same molecule?
**A.** 0.35

**Q.** What about the log10FFU (Influenza A virus [3]) of the same molecule?
**A.** 1.8

**Q.** What about the EC50 (Influenza A virus [4]) of the same molecule?
**A.** 1460 nM

**Q.** What about the EC50 (Influenza A virus [5]) of the same molecule?
**A.** 830 nM

**Q.** And the EC50 (Influenza A virus [6])?
**A.** 380 nM

**Q.** And the EC50 (Influenza A virus [7])?
**A.** 960 nM

**Q.** What about the log10FFU (Influenza A virus [8]) of the same molecule?
**A.** 4.1

**Q.** And the log10FFU (Influenza A virus [9])?
**A.** 6.2

**Q.** And the log10FFU (Influenza A virus [10])?
**A.** 4.7

**Q.** What about the log10FFU (Influenza A virus [11]) of the same molecule?
**A.** <1

**Q.** What about the log10FFU (Influenza A virus [12]) of the same molecule?
**A.** 4.6

**Q.** And the log10FFU (Influenza A virus [13])?
**A.** 2.4

**Q.** And the log10FFU (Influenza A virus [14])?
**A.** 0.48

**Q.** What about the log10FFU (Influenza A virus [15]) of the same molecule?
**A.** <1

**Q.** What about the EC50 (Influenza A virus [16]) of the same molecule?
**A.** 2480 nM

**Q.** And the log10FFU (Influenza A virus [17])?
**A.** 2.2

**Q.** What about the log10FFU (Influenza A virus [18]) of the same molecule?
**A.** 3.5

**Q.** And the log10FFU (Influenza A virus [19])?
**A.** <1

**Q.** What about the log10FFU (Influenza A virus [20]) of the same molecule?
**A.** <1

**Q.** What about the log10FFU (Influenza A virus [21]) of the same molecule?
**A.** <1

**Q.** And the EC50 (Influenza A virus [22])?
**A.** 1850 nM

**Q.** And the log10FFU (Influenza A virus [23])?
**A.** 2.1

**Q.** What about the log10FFU (Influenza A virus [24]) of the same molecule?
**A.** 3.75

Source: ChEMBL document CHEMBL1671691 (Antimicrob Agents Chemother, 2010)
